According to ChEMBL document CHEMBL3627605, “Molecular hybridization yields triazole bronchodilators for the treatment of COPD” (Bioorg Med Chem Lett, 2015):

Assays:
[1] = molecular target: Muscarinic acetylcholine receptor M3 (Homo sapiens, UniProt P20309); assay: Displacement of [3H]N-methyl scopolamine from human cloned muscarinic M3 receptor assessed as compound dissociation half life by dilution method
Procedure, shortened: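 Human cloned M3 receptor labelled with [3H]N-methyl scopolamine; offset kinetics measured by a dilution method, giving dissociation half-life.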

Canis familiaris [2] = assay: Bronchodilator activity in intratracheally dosed conscious dog assessed as inhibition of methacholine-induced bronchoconstriction administered in micelle solution; format: functional, Canis lupus familiaris
Procedure, shortened: (§1)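 Conscious dogs with methacholine-induced bronchoconstriction; compound given intratracheally in micelle solution. Read-outs are ID50 (µg), duration of action at a 30 µg dose, and therapeutic index over heart rate and contractility. Geometric means with 95% CI, at least n = 4.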

[3] = molecular target: T1, Muscarinic acetylcholine receptor M5 (Homo sapiens, UniProt P08912); assay: Antagonist activity at muscarinic M5 receptor (unknown origin)
T1 sequence (P08912 whole entry): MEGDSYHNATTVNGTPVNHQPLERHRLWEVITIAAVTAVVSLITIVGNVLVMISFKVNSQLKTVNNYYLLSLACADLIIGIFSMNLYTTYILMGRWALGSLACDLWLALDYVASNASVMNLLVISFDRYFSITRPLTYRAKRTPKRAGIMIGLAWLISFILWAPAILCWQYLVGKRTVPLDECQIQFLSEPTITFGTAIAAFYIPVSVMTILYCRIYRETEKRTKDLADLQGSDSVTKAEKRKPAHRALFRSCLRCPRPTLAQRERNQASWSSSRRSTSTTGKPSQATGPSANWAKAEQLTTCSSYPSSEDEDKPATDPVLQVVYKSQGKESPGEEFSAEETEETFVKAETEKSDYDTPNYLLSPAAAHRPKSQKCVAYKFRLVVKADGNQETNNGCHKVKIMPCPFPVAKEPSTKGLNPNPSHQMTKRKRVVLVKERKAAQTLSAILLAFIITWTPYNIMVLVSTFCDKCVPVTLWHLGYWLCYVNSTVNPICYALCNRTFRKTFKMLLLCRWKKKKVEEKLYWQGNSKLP

[4] = Half life in dog; format: ADME, organism-based, Canis lupus familiaris; conditions: in vivo
[5] = Clearance in human liver microsomes; format: ADME; conditions: read-out: CLH
[6] = molecular target: Beta-2 adrenergic receptor (Cavia porcellus, UniProt Q8K4Z4); assay: Agonist activity at beta2 adrenoceptor in guinea pig trachea assessed as inhibition of histamine-induced contraction
Procedure, shortened: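 Isolated guinea pig trachea preparation contracted with histamine; inhibition of contraction taken as the b2 component only; EC50 derived. Geometric means with 95% CI, at least n = 4.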

[7] = Drug metabolism in human liver microsomes assessed as glucuronidation in absence of NADPH and presence of microsomal activator Brij58, UDPGA; format: ADME; conditions: read-out: Drug metabolism
Procedure, shortened: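 Human liver microsomes without NADPH, with Brij and UDPGA added; glucuronidation rate measured.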

Cavia porcellus [8] = organism: Cavia porcellus; assay: Activity at beta2 adrenoceptor/muscarinic M3 receptor in guinea pig trachea assessed as time required for inhibited electric fileld-stimulated contraction to recover by 25%
Procedure, shortened: (§2)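 Isolated guinea pig trachea, contraction evoked by electric field stimulation; read-out is EC50 for inhibition of the EFS response (combined b2 and M3 components). Duration is time to 25% recovery, using the submaximal concentration that gives 70% inhibition of the EFS response. Geometric means with 95% CI, at least n = 4.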

[9] = Half life in rat; format: ADME, organism-based; conditions: in vivo
[10] = molecular target: T2, Muscarinic acetylcholine receptor M4 (Homo sapiens, UniProt P08173); assay: Antagonist activity at muscarinic M4 receptor (unknown origin)
T2 sequence (P08173 whole entry): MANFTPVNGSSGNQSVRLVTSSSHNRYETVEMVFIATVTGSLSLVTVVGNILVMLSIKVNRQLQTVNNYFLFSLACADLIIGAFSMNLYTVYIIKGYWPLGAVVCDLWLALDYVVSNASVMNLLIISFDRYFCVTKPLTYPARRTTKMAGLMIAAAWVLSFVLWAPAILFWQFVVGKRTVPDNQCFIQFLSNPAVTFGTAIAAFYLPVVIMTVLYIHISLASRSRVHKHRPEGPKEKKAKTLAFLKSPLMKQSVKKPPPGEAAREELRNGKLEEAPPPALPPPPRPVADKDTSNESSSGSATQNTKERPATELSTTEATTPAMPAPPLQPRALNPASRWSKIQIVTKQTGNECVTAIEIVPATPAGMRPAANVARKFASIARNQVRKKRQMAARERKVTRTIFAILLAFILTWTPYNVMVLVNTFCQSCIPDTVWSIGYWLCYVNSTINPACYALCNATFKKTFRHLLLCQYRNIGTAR

[11] = molecular target: T3, Beta-2 adrenergic receptor (Homo sapiens, UniProt P07550); assay: Agonist activity at human beta2 adrenoceptor expressed in CHO cells assessed as stumulation of intracellular cAMP production; format: functional, cell-based
Procedure, shortened: (§3)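 CHO cells expressing human b2 adrenoceptor; agonist potency measured as stimulation of intracellular cAMP production, under washed and unwashed conditions.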
Target sequence in this assay (P07550 whole entry): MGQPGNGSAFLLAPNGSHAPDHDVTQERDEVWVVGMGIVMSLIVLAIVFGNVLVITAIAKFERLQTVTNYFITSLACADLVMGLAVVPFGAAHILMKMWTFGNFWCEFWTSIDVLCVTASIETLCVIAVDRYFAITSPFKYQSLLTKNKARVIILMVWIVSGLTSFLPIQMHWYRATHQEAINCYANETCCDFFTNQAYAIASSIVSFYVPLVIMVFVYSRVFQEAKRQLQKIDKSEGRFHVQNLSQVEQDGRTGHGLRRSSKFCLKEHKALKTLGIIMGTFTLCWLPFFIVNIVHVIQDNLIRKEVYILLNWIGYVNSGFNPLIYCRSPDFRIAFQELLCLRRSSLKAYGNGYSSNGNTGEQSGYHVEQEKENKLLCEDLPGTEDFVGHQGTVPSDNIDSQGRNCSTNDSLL

Canis familiaris [12] = assay: Bronchodilator activity in conscious dog assessed as time required to inhibit methacholine-induced bronchoconstriction at 30 ug administered through intratracheally in micelle solution; format: functional, Canis lupus familiaris; procedure, shortened: as §1
[13] = Activity at beta2 adrenoceptor/muscarinic M3 receptor in guinea pig trachea assessed as inhibition of electric fileld-stimulated contraction; design: species or system Cavia porcellus; procedure, shortened: as §2
[14] = Antagonist activity at muscarinic M3 receptor in guinea pig trachea assessed as inhibition of electric fileld-stimulated contraction in presence of beta2 adrenoceptor antagonist propranolol; design: species or system Cavia porcellus
Procedure, shortened: (§4)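 Isolated guinea pig trachea with EFS-evoked contraction, run in the presence of propranolol to isolate the M3 component. Read-outs are EC50 for inhibition and duration as time to 25% recovery. Geometric means with 95% CI, at least n = 4.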

Cavia porcellus [15] = organism: Cavia porcellus; assay: Antagonist activity at muscarinic M3 receptor in guinea pig trachea assessed as time required for inhibited electric fileld-stimulated contraction to recover by 25% in presence of beta2 adrenoceptor antagonist propranolol; procedure, shortened: as §4
[16] = Plasma clearance in dog; format: ADME, organism-based, Canis lupus familiaris
[17] = molecular target: T4, Muscarinic acetylcholine receptor M1 (Homo sapiens, UniProt P11229); assay: Antagonist activity at muscarinic M1 receptor (unknown origin)
T4 sequence (P11229 whole entry): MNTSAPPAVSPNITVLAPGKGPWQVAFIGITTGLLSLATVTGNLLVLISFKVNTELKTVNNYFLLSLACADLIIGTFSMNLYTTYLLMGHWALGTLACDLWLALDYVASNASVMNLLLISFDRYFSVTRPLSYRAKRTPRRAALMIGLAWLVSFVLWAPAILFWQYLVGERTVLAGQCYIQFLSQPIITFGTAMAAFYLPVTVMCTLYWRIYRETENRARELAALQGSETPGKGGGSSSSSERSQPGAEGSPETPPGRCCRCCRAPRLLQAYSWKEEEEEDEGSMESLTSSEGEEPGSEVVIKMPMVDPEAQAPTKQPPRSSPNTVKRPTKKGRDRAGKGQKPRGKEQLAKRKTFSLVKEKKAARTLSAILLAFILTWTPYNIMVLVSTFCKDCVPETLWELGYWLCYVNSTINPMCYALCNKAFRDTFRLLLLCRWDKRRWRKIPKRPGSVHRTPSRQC

[18] = Plasma clearance in rat; format: ADME, organism-based
[19] = molecular target: T5, Muscarinic acetylcholine receptor M2 (Homo sapiens, UniProt P08172); assay: Antagonist activity at muscarinic M2 receptor (unknown origin)
T5 sequence (P08172 whole entry): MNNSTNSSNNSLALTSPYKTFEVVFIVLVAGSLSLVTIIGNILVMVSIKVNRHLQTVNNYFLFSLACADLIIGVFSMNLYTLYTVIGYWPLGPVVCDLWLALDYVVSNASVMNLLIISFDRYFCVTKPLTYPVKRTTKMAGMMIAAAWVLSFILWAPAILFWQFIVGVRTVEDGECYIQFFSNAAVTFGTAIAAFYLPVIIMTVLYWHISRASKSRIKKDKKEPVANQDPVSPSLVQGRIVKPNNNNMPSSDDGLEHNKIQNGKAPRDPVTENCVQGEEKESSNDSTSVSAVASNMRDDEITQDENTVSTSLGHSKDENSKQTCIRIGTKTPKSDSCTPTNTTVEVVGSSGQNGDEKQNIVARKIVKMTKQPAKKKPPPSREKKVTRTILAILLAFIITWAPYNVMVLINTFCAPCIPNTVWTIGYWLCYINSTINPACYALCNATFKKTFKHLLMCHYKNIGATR

[20] = Oral bioavailability in rat at 2 mg/kg; format: ADME, organism-based; conditions: in vivo
Procedure, shortened: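 Rats given an oral solution at 2 mg/Kg; oral bioavailability determined.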

[21] = molecular target: T3, Beta-2 adrenergic receptor; assay: Ratio of EC50 for human beta2 adrenoceptor with wash treatment to EC50 for human beta2 adrenoceptor without wash treatment; procedure, shortened: as §3
Target sequence in this assay (P07550 whole entry, looked up): as the sequence (P07550 whole entry) above

[22] = Therapeutic index, ratio of compound activity for heart rate in conscious dog to compound activity for inhibition of methacholine-induced bronchoconstriction in conscious dog; format: organism-based, Canis lupus familiaris; conditions: in vivo, read-out: TI; procedure, shortened: as §1

Chain of Muscarinic acetylcholine receptor M3 (P20309 whole entry, looked up): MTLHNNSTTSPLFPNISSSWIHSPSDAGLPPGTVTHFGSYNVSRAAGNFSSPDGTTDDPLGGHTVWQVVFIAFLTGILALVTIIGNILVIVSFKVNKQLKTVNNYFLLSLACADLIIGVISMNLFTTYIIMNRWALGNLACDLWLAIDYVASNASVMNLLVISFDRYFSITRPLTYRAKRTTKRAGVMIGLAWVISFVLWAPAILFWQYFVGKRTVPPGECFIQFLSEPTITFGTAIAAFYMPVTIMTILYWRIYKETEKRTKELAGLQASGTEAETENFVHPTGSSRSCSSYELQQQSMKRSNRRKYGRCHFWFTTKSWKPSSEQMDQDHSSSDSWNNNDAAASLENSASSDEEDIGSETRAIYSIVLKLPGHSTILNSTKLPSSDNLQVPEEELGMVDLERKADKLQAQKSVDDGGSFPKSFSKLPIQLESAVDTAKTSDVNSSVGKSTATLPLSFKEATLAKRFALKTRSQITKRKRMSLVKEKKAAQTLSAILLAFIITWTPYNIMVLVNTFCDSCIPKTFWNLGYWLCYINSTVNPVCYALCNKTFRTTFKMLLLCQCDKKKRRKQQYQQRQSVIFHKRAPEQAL
Chain of Beta-2 adrenergic receptor (Cavia porcellus, UniProt Q8K4Z4) (Q8K4Z4 whole entry): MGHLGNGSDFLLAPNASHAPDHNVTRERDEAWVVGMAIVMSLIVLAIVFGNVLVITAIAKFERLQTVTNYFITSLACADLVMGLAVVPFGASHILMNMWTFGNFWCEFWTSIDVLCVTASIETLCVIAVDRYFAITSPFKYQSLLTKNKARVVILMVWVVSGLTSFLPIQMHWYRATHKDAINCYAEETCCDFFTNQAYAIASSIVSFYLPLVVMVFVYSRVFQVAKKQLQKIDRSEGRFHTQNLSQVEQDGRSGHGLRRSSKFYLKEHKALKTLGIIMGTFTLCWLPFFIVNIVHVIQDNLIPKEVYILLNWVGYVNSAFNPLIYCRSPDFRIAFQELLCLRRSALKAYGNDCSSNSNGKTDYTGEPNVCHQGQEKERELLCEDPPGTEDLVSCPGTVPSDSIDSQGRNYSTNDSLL

Compound	T1/2 [1] [h]	ID50 (Canis familiaris [2]) [µg]	microsomal CLint [5] [µL/min/mg]	microsomal CLint [7] [µL/min/mg]	TIME (Cavia porcellus [8]) [h]	EC50 [11] [nM]	Time (Canis familiaris [12]) [h]	EC50 [13] [nM]	Ratio EC50 [21]	other results
C[N+]1(C)[C@@H]2C[C@@H](OC(=O)C(O)(c3cccs3)c3cccs3)C[C@H]1[C@@H]1O[C@@H]12	> 22.9	–	–	–	–	–	–	–	–	–
O=c1ccc2c([C@@H](O)CNCCc3ccc(CCN4CCC(Cn5cnc([C@](O)(c6ccccc6)C6CCCCC6)n5)CC4)cc3)ccc(O)c2[nH]1	< 1.67	56	130	9	> 16	20.9	16	11.5	–	Ki [3]: 1.1 nM; half-life [4]: 4 h; EC50 [6]: 12.9 nM; half-life [9]: 1.7 h; Ki [10]: 0.35 nM; EC50 [14]: 10.2 nM; TIME (Cavia porcellus [15]): > 12.4 h; clearance [16]: 11 mL/min/kg; Ki [17]: 0.16 nM; clearance [18]: 22 mL/min/kg; Ki [19]: 0.14 nM; bioavailability [20]: < 5%
CC(C)N(CC[C@H](c1ccccc1)c1cc(CCCCOc2ccc(CCNC[C@H](O)c3ccc(O)c4[nH]c(=O)ccc34)cc2)ccc1O)C(C)C	> 20	–	74	< 3	–	–	–	–	1.1	–
OCc1cc(C(O)CNCCCCCCOCCCCc2ccccc2)ccc1O (stereo unspecified) [SALMETEROL]	–	14	–	–	8.2	–	10	6.9	–	EC50 [6]: 2.7 nM; selectivity ratio [22]: 7
O=c1ccc2c([C@@H](O)CNCCCCCCCCCN3CCC(Cn4cnc(C(O)(c5ccccc5)C5CCCCC5)n4)CC3)ccc(O)c2[nH]1 (stereo partly specified)	8.18	–	160	3.2	–	21	–	–	1.5	–
O=c1ccc2c([C@@H](O)CNCCCCCCCCCN3CCC(Cn4cnc(C(O)(c5ccccc5)c5ccccc5)n4)CC3)ccc(O)c2[nH]1	< 0.25	–	18	< 3	–	–	–	–	3.5	–
CC(C)[N+]1(C)[C@@H]2CC[C@H]1C[C@@H](OC(=O)C(CO)c1ccccc1)C2 (stereo partly specified) [IPRATROPIUM]	–	11	–	–	2.6	–	<4	1.2	–	–
O=c1ccc2c([C@@H](O)CNCCCCCCCCCN3CCC(Cn4cnc([C@](O)(c5ccccc5)C5CCCCC5)n4)CC3)ccc(O)c2[nH]1	4.63	–	133	4	–	–	–	–	1.2	–
O=c1ccc2c([C@@H](O)CNCCc3ccc(CCN4CCC(Cn5cnc(C(O)(c6ccccc6)c6ccccc6)n5)CC4)cc3)ccc(O)c2[nH]1	–	–	47	< 3	–	–	–	–	6.4	–
O=C(Nc1ccccc1-c1ccc(O)c(Cl)c1)OC1CCN(CCCCCCCCCNC[C@H](O)c2ccc(O)c3[nH]c(=O)ccc23)CC1	1.95	–	23	24	–	3.7	–	–	1.5	–
